{
  "source": "paper PMC4327868",
  "about": "(Chemical research in toxicology, 2013)",
  "assay_type_in_all_cases": "cell-based",
  "key": {"PC6-3 cells [1]": {"system": "PC6-3 cells", "assay": "Extracellular dopamine metabolites", "conditions": "300 μM", "in_short": "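NGF-differentiated PC6-3 cells were given test compound (0, 10, 25, 50, 100 or 300 μM; 0.6% DMSO) in HEPES-buffered saline, pH 7.4. Extracellular aliquots taken at 0, 1 and 4 h went into 5% perchloric acid and were centrifuged. DOPAL, DOPAC and DOPET were run on isocratic C18 HPLC (0.1% TFA, 6% ACN), read at 202/280 nm, and quantified against standard curves. Mean ± SD, n = 3.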"}, "PC6-3 cells [2]": {"system": "PC6-3 cells", "assay": "DA-supplemented dopamine metabolism", "conditions": "10 μM dieldrin, cells spiked with 100 μM DA 15 min prior, 4 h, vs control", "in_short": "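PC6-3 cells seeded at 6 × 10^4 cells/well, NGF-differentiated (50 ng/mL, 4 days), and given 100 μM DA 15 min before 4 h exposure to test compound (10, 30, 100 or 300 μM) in HEPES-buffered saline. Extracellular DOPAL was measured by capillary C18 HPLC with photodiode-array detection and quantified against a standard curve. Reported as % control; mean ± SEM, n = 3 or 4.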"}, "PC6-3 cells [3]": {"system": "PC6-3 cells", "assay": "Cytotoxicity by lactate dehydrogenase", "conditions": "4 h, even at high concentrations (900 μM)"}},
  "data": [
    {"smiles": "ClC1=C(Cl)C2(Cl)C3CC4OC4CC3C1(Cl)C2(Cl)Cl", "note": "(stereo not drawn) [desmethylene dieldrin, 1,8,9,10,11,11-Hexachloro-4,5-epoxy-2,3-7,6-endotricyclo[6.2.1.0^2,7]undec-9-ene]", "values": [
      {"measurement": "increase of extracellular DOPAL concentration", "setting": "PC6-3 cells [1]", "value": 10, "unit": "fold"}
    ]},
    {"smiles": "ClC1=C(Cl)[C@]2(Cl)[C@@H]3[C@@H]4C[C@@H]([C@H]5O[C@@H]45)[C@@H]3[C@@]1(Cl)C2(Cl)Cl", "note": "[dieldrin]", "values": [
      {"measurement": "increase in extracellular DOPAL levels", "setting": "PC6-3 cells [2]", "value": "~200", "unit": "%"}
    ]},
    {"smiles": "ClC1=C(Cl)C2(Cl)C3C4CC(C5OC45)C3C1(Cl)C2(Cl)Cl", "note": "(stereo not drawn) [endrin]", "values": [
      {"measurement": "cytotoxicity (LDH release)", "setting": "PC6-3 cells [3]", "value": "no cytotoxicity"}
    ]}
  ]
}
